The target in test [1] is Sodium-dependent serotonin transporter (Rattus norvegicus, UniProt P31652). Put plainly: In vitro inhibitory constant against [3H]paroxetine binding to rat frontal cortex membrane serotonin reuptake site. The format is tissue-based. The essentials: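 Rat frontal cortex membranes; serotonin reuptake sites labelled with [3H]paroxetine in competition binding. Ki (nM) calculated from at least three independent experiments.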

Test [2] has as its target Sodium-dependent serotonin transporter (Mus musculus) (UniProt Q60857). Description: Effective dose against potentiation of 5-HTP induced serotonin syndrome in mice upon oral administration (Serotonin reuptake inhibitory activity). The format is functional, organism-based.
Test [3] addresses T1, D(2) dopamine receptor (Homo sapiens, UniProt P14416). Put plainly: In vitro inhibitory constant against [3H]spiperone binding to human dopamine D2 receptor expressed in CHO cells. It counts as cell-based.
Test [4] deals with T1, D(2) dopamine receptor. Put plainly: In vitro inhibitory constant against [3H]spiperone binding to human dopamine D2 receptor expressed in CHO cells; NA= not active. The format is cell-based. The essentials:
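Membrane preparation from CHO cells transfected with human D2L receptor; competition binding against [3H]spiperone.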

SMILES strings stand for the structures. Some results are limits rather than exact numbers.

Chain of Sodium-dependent serotonin transporter (Mus musculus) (Q60857 whole entry): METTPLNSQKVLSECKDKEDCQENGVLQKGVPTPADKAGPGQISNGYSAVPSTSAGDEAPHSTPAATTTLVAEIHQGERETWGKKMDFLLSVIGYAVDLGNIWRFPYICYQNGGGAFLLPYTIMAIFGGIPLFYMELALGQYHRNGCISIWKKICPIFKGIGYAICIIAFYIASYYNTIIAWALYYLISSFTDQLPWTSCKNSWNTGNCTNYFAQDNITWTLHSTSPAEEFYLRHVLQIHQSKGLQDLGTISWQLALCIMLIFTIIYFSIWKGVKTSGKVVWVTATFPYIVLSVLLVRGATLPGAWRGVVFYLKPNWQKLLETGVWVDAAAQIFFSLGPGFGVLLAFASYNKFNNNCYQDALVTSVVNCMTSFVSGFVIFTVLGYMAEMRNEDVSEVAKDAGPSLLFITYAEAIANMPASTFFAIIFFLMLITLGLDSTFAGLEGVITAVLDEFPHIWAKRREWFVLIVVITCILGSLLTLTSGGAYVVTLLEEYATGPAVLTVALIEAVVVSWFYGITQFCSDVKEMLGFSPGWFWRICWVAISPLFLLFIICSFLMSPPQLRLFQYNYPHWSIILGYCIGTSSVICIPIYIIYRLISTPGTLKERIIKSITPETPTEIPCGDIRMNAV
Chain of Sodium-dependent serotonin transporter (P31652 whole entry): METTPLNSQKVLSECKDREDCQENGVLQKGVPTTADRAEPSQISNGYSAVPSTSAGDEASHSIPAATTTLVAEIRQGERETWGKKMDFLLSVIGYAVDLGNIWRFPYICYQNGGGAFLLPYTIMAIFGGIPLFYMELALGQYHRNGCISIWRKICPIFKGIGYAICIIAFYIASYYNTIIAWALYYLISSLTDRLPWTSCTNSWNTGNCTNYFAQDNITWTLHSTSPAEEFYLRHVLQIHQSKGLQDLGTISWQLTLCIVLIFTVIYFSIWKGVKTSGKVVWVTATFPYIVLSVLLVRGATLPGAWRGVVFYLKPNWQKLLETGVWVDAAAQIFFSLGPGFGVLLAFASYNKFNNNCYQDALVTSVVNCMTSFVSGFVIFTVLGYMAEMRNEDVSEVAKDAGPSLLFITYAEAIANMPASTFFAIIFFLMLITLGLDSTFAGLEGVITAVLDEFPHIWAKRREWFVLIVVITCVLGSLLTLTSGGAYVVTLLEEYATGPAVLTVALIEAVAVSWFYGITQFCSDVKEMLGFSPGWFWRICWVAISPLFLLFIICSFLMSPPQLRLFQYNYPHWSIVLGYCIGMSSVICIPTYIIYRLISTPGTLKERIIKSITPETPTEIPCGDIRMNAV
T1 sequence (P14416 whole entry): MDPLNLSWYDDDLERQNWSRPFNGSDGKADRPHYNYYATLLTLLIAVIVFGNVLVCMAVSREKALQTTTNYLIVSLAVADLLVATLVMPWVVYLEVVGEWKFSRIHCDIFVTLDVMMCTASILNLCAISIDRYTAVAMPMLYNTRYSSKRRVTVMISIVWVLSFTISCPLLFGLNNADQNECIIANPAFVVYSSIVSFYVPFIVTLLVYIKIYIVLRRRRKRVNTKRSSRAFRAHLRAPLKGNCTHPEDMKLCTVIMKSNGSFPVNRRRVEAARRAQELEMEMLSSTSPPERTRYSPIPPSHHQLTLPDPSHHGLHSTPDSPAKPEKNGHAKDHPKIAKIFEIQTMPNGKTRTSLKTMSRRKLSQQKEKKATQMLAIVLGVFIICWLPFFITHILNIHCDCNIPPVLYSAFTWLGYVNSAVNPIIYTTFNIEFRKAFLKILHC

For `C[C@H]1Oc2c(cccc2N2CCN(CCCc3c[nH]c4ccc(F)cc34)CC2)NC1=O`, the Ki (commonly the equilibrium dissociation constant of an inhibitor or competing ligand from its target) came out at 0.2 nM in test [1] and 6.9 nM in test [3]. Moreover, in test [2], the ED50 (in general, the dose at which the effect has come halfway, by size or by number of responders) turned out to be 0.15 mg/kg.
`Cc1cccc2c(CCCN3CCN(c4cccc5c4OCCO5)CC3)c[nH]c12` gave a Ki in test [3] of 15.9 nM.
Consider `Fc1cccc2c(CCCN3CCN(c4cccc5c4OCCO5)CC3)c[nH]c12`, for which the ED50 in test [2] amounted to 28.4 mg/kg. The compound further displayed a Ki in test [3] of 10.6 nM.
In turn, `Cc1ccc2[nH]cc(CCCN3CCN(c4cccc5c4OCCO5)CC3)c2c1` registered a Ki in test [1] of 0.4 nM.
With `CC1Oc2c(cccc2N2CCN(CCCc3c[nH]c4ccccc34)CC2)NC1=O` (stereo unspecified), the Ki worked out at 0.4 nM in test [1] and 4.5 nM in test [3]. Moreover, the ED50 in test [2] was determined as 3 mg/kg.
Consider `c1ccc2c(CCC3CCNCC3)c[nH]c2c1` [INDALPINE], for which, in test [4], the Ki entry is listed as “Not Active”.
Consider `c1cc2c(c(N3CCN(CCc4c[nH]c5ccccc45)CC3)c1)OCCO2`, for which the Ki in test [1] was 12 nM; in test [3], 45 nM.
On to `Clc1cccc2[nH]cc(CCCN3CCN(c4cccc5c4OCCO5)CC3)c12`, for which, in test [3], the Ki is 24 nM.
Take `Clc1ccc2[nH]cc(CCCN3CCN(c4cccc5c4OCCO5)CC3)c2c1`: the Ki in test [1] turned out to be 0.5 nM; in test [3], 31.6 nM.
With `C[C@@H]1Oc2c(cccc2N2CCN(CCCc3c[nH]c4ccc(F)cc34)CC2)NC1=O`, the Ki in test [1] came to 0.7 nM; in test [3], 4.7 nM. Besides, the ED50 in test [2] worked out at 0.7 mg/kg.
The like results for `c1cc2c(c(N3CCN(CCCc4c[nH]c5ccccc45)CC3)c1)CCCN2` were, in that order, 1.1 nM, 11.3 nM and 15 mg/kg.
The like results for `C[C@H]1Oc2c(cccc2N2CCN(CCCc3c[nH]c4ccccc34)CC2)NC1=O` were, in that order, 0.5 nM, 8.7 nM and 3 mg/kg.
Taken in the same sequence, the figures for `C[C@H]1Oc2c(cccc2N2CCN(CCCc3c[nH]c4c(F)cccc34)CC2)NC1=O` were 2.4 nM, 5.3 nM and 30 mg/kg.
For `c1cc2c(c(N3CCN(CCCc4c[nH]c5ccccc45)CC3)c1)OCCN2`, the Ki came to 1.5 nM in test [1] and 17.9 nM in test [3]. Moreover, in test [2], the ED50 was found to be 100 mg/kg.
In the case of `c1cc2c(c(N3CCN(CCCc4c[nH]c5ccccc45)CC3)c1)OCCO2`, the ED50 in test [2] turned out to be 22 mg/kg. The compound also came in with a Ki in test [3] of 21 nM.
In the case of `CC1CNc2cccc(N3CCN(CCCc4c[nH]c5ccccc45)CC3)c2C1` (stereo unspecified), the Ki was 2.7 nM in test [1] and 15 nM in test [3]. Moreover, in test [2], the ED50 was above 100 mg/kg.
The like results for `CC1(C)Oc2c(cccc2N2CCN(CCCc3c[nH]c4ccccc34)CC2)NC1=O` were, in that order, 2.8 nM, 7.4 nM and 7.3 mg/kg.
`Clc1cccc2c(CCCN3CCN(c4cccc5c4OCCO5)CC3)c[nH]c12`: in test [3], affinity was put at a Ki of 15.5 nM.
As to `O=C1COc2c(cccc2N2CCN(CCCc3c[nH]c4ccccc34)CC2)N1`, the Ki in test [1] amounted to 0.6 nM; in test [3] it was 4.3 nM. Moreover, the ED50 in test [2] was determined as 30 mg/kg.
In the case of `O=C1CCc2c(cccc2N2CCN(CCCc3c[nH]c4ccccc34)CC2)N1`, the Ki in test [1] was 1.5 nM; in test [3], 11.4 nM. For the same compound, in test [2], the ED50 is 9 mg/kg.
Turning to `c1cc2c(c(N3CCN(CCCc4c[nH]c5ccccc45)CC3)c1)CCCO2`, the ED50 in test [2] was 100 mg/kg. Further, the affinity in test [3] corresponds to a Ki of 20.3 nM.
For `c1cc2c(c(N3CCN(CCCCc4c[nH]c5ccccc45)CC3)c1)OCCO2`, the Ki in test [1] is 60 nM; in test [3], 5.1 nM. In addition, in test [2], the ED50 was above 30 mg/kg.
Consider `Clc1ccc2c(CCCN3CCN(c4cccc5c4OCCO5)CC3)c[nH]c2c1`, for which the ED50 in test [2] was determined as 86 mg/kg. The compound also gave a Ki in test [3] of 2.1 nM.
`CC1Oc2c(N3CCN(CCCc4c[nH]c5ccccc45)CC3)cccc2N(C)C1=O` (stereo unspecified): the Ki turned out to be 1.4 nM in test [1] and 35.7 nM in test [3]. The ED50 in test [2] worked out at 5.6 mg/kg.
With `c1cc2c(c(N3CCN(CCCCCc4c[nH]c5ccccc45)CC3)c1)OCCO2`, affinity in test [3] was put at a Ki of 9.1 nM.
As for `C[C@@H]1Oc2c(cccc2N2CCN(CCCc3c[nH]c4ccccc34)CC2)NC1=O`, the Ki in test [1] and in test [3] was 1 nM throughout. For the same compound, the ED50 in test [2] is above 10 mg/kg.
In the case of `Fc1cccc2[nH]cc(CCCN3CCN(c4cccc5c4OCCO5)CC3)c12`, the ED50 in test [2] came out at 32 mg/kg. In test [3], this compound had a Ki of 8.1 nM.
Taken in the same sequence, the figures for `Fc1ccc2[nH]cc(CCCN3CCN(c4cccc5c4OCCO5)CC3)c2c1` were 2 mg/kg and 19 nM.
On to `C[C@@H]1Oc2c(cccc2N2CCN(CCCc3c[nH]c4c(F)cccc34)CC2)NC1=O`, for which the Ki worked out at 3 nM in test [1] and 1 nM in test [3]. The ED50 in test [2] came out at 10 mg/kg.
For the compound `CN1CCCc2c1cccc2N1CCN(CCCc2c[nH]c3ccccc23)CC1`, the Ki in test [1] was found to be 7.4 nM; in test [3] it was 90 nM.
Compound `COc1ccc2[nH]cc(CCCN3CCN(c4cccc5c4OCCO5)CC3)c2c1` gave a Ki in test [3] of 15 nM.
With `Fc1ccc2c(CCCN3CCN(c4cccc5c4OCCO5)CC3)c[nH]c2c1`, in test [2], the ED50 stood at 30 mg/kg.

The values above are taken from ChEMBL document CHEMBL1140372, “Synthesis, structure-activity relationships, and biological properties of 1-heteroaryl-4-[omega-(1H-indol-3-yl)alkyl]piperazines, novel potential antipsychotics combining potent dopamine D2 receptor antagonism with potent serotonin reuptake inhibition” (J Med Chem, 2005).
